Our source for the IC50, inhibition of growth and inhibition values is ChEMBL document CHEMBL4732238, “Synthesis, biological evaluation, and structure-activity relationships of new tubulin polymerization inhibitors based on 5-amino-1,2,4-triazole scaffold” (Bioorg Med Chem Lett, 2021).

Assay [1] has as its system K562. Description: Antiproliferative activity against human K562 cells assessed as cell growth inhibition by MTT assay. The format is functional, cell-based. (Formazan colour is commonly taken as a measure of viable cells.)
For assay [2], the system named is HeLa. Description: Antiproliferative activity against human HeLa cells assessed as cell growth inhibition by MTT assay. The format is functional, cell-based. The method in brief: (§1)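 MTT antiproliferation readout. […] Mean ± SD from three independent experiments.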
Assay [3] has as its system MCF7. Description: Antiproliferative activity against human MCF7 cells assessed as cell growth inhibition by MTT assay. The format is functional, cell-based. The method in brief: as §1
The subject of assay [4] is MCF7. The assay is described as follows: Antiproliferative activity against human MCF7 cells assessed as cell growth inhibition at 100 uM by MTT assay relative to control. The format is functional. Particulars: read-out: GI. A digest of the protocol:
(§2)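 Five human lines (MCF-7, HeLa, A549, PC-3, Panc-1) exposed to a single 100 μM concentration. Viability read by MTT. Results expressed as […] versus untreated control cells.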

Assay [5] relates to PANC-1. Description: Antiproliferative activity against human PANC-1 cells assessed as cell growth inhibition at 100 uM by MTT assay relative to control. The format is functional. To be noted: read-out: GI. The method in brief:
as §2

Assay [6] concerns HeLa. Description: Antiproliferative activity against human HeLa cells assessed as cell growth inhibition at 100 uM by MTT assay relative to control. The format is functional. Particulars: read-out: GI. A digest of the protocol:
as §2

Assay [7] relates to A549. The assay is described as follows: Antiproliferative activity against human A549 cells assessed as cell growth inhibition at 100 uM by MTT assay relative to control. The format is functional. To be noted: read-out: GI. The method in brief: as §2
Assay [8] concerns PC-3. The assay is described as follows: Antiproliferative activity against human PC-3 cells assessed as cell growth inhibition at 100 uM by MTT assay relative to control. The format is functional. To be noted: read-out: GI. The method in brief:
as §2

The subject of assay [9] is PANC-1. The assay is described as follows: Antiproliferative activity against human PANC-1 cells assessed as cell growth inhibition by MTT assay. The format is functional, cell-based. The method in brief: as §1
Assay [10] deals with Tubulin (Homo sapiens) (UniProt P68371+Q9H4B7+P0DPH7+P68366+Q13509+Q71U36+P04350+Q3ZCM7+P07437+P68363+Q9BQE3+Q6PEY2+Q13885+Q9BVA1+Q9BUF5). The assay is described as follows: Inhibition of tubulin (unknown origin) polymerization at 10 uM measured every 1 min over 20 mins by fluorescence assay relative to control. The format is protein-complex assay. A digest of the protocol:
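Tubulin in reaction buffer incubated at 37 °C with test agent at final 10 μM; control 1% DMSO. Polymerization followed at 340 nm, read every minute over 20 min. Run three times.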

SMILES strings stand for the structures. A value given as a limit tells only on which side of the number the result lay.

As to `COc1ccc(/C=C\c2cc(OC)c(OC)c(OC)c2)cc1O` [COMBRETASTATIN A4], the values for the IC50 in [1], in [2] and in assay [3] were 0.61 µM, 0.0047 µM and 0.17 µM, respectively.
As for `COc1cc(-c2nc(N)n(CC(=O)Nc3ccc(Cl)cc3)n2)cc(OC)c1OC`, the inhibition of growth at 100 µM amounted to 37% in assay [4]; 12% in [5]; 30% in assay [6]; 22% in assay [7]; 14% in assay [8].
In the case of `COc1cc(-c2nc(N)n(Cc3cc(OC(F)(F)F)cc(OC(F)(F)F)c3)n2)cc(OC)c1OC`, the 50% inhibitory concentration (IC50) is 31.5 µM in assay [1], 53.1 µM in assay [2], 73 µM in assay [9] and over 100 µM in assay [3]. The inhibition of growth at 100 µM was determined as 55% in assay [4]; 71% in assay [5]; 73% in [6]; 6% in assay [7]; 36% in assay [8].
As for `COc1cc(-c2nc(N)n(Cc3ccc(Cl)cc3)n2)cc(OC)c1OC`, the inhibition of growth at 100 µM in [4] worked out at 49%; in assay [5], 39%; in assay [6] it was 55%; in [7] it was 38%; in [8], 48%.
On to `COc1cc(-c2nc(N)n(CC(=O)Nc3c(C)cc(C)cc3C)n2)cc(OC)c1OC`, for which the inhibition of growth at 100 µM in assay [4] was 34%; in assay [5] it was 32%; in assay [6] it was 49%; in assay [7], 16%; in assay [8] it was 50%.
Regarding `COc1cccc(C(=O)Cn2nc(-c3cc(OC)c(OC)c(OC)c3)nc2N)c1`, the inhibition of growth at 100 µM in [4] was 30%; in assay [6], 27%; in [7] it was 20%; in assay [8] it was 37%.
For `COc1cc(-c2nc(N)n(Cc3ccccc3F)n2)cc(OC)c1OC`, the inhibition of growth at 100 µM in [4] worked out at 33%; in assay [5], 5%; in assay [6], 33%; in assay [7], 24%; in assay [8], 35%.
As for `COc1cc(-c2nc(N)n(CC(=O)Nc3ccc(C)c(C)c3)n2)cc(OC)c1OC`, the inhibition of growth at 100 µM in assay [4] stood at 32%; in assay [5] it was 32%; in [6], 20%; in assay [7], 29%.
As for `COc1cc(-c2nc(N)n(CC(=O)Nc3ccc(N(C)C)cc3)n2)cc(OC)c1OC`, the results for the inhibition of growth at 100 µM in assay [4], in assay [6] and in assay [7] were 14%, 29% and 7%, respectively.
`COc1cc(-c2nc(N)n(Cc3ccc([N+](=O)[O-])cc3)n2)cc(OC)c1OC`: the IC50 in [1] is over 100 µM; in assay [2], 57.2 µM; in assay [9], over 100 µM; in assay [3] it was 82.1 µM. Further, the inhibition of growth at 100 µM turned out to be 52% in [4]; 53% in assay [5]; 58% in assay [6]; 13% in assay [7]; 21% in [8].
In the case of `COc1cc(-c2nc(N)n(CC(=O)c3ccc(F)c(F)c3)n2)cc(OC)c1OC`, the inhibition of growth at 100 µM was 48% in assay [4]; 52% in [5]; 31% in [6]; 14% in [7]; 28% in assay [8].
Consider `CCCc1ccc(NC(=O)Cn2nc(-c3cc(OC)c(OC)c(OC)c3)nc2N)cc1`, for which the IC50 in [1] is 41.1 µM; in assay [2], 56.1 µM; in [9] it was 20 µM; in [3] it was 44.7 µM. For the same compound, the inhibition of growth at 100 µM in assay [4] came to 70%; in assay [5] it was 91%; in [6] it was 75%; in [7], 37%; in [8], 61%. This compound displayed an inhibition in [10] of 14%.
Turning to `COc1cc(-c2nc(N)n(CC(=O)c3ccccc3)n2)cc(OC)c1OC`, the inhibition of growth at 100 µM in [4] worked out at 30%; in assay [5] it was 4%; in [6], 42%; in assay [7], 15%.
Take `COc1cc(-c2nc(N)n(CC(=O)Nc3ccc(C)cc3F)n2)cc(OC)c1OC`: the inhibition of growth at 100 µM in [4] worked out at 21%; in assay [5] it was 22%; in assay [6], 32%; in [7] it was 12%; in assay [8] it was 25%.
With `COc1cccc(NC(=O)Cn2nc(-c3cc(OC)c(OC)c(OC)c3)nc2N)c1`, the inhibition of growth at 100 µM in assay [6] is 39%; in assay [8] it was 6%.
`COc1ccc(NC(=O)Cn2nc(-c3cc(OC)c(OC)c(OC)c3)nc2N)cc1`: the inhibition of growth at 100 µM was 50% in assay [4], 30% in assay [6], 9% in [7] and 33% in [8].
As for `COc1cc(-c2nc(N)n(CC(=O)Nc3cccc(C)c3)n2)cc(OC)c1OC`, the inhibition of growth at 100 µM is 23% in assay [4]; 10% in assay [5]; 18% in assay [6]; 34% in assay [7]; 50% in [8].
In the case of `COc1cc(-c2nc(N)n(CC(=O)Nc3ccc(C(C)C)cc3)n2)cc(OC)c1OC`, the inhibition of growth at 100 µM in assay [4] amounted to 8%; in assay [5], 22%; in assay [6] it was 45%; in [8] it was 37%.
As to `COc1cc(-c2nc(N)n(CC(=O)c3ccc(Br)cc3)n2)cc(OC)c1OC`, the inhibition of growth at 100 µM was 27% in assay [4]; 6% in assay [5]; 41% in assay [6]; 12% in assay [7]; 38% in assay [8].
`COc1cc(-c2nc(N)n(Cc3ccc(F)cc3)n2)cc(OC)c1OC`: the inhibition of growth at 100 µM in assay [4] was 34%; in assay [5], 7%; in assay [6] it was 28%; in assay [7], 42%; in assay [8] it was 41%.
In the case of `COc1ccc(NC(=O)Cn2nc(-c3cc(OC)c(OC)c(OC)c3)nc2N)cc1OC`, the inhibition of growth at 100 µM in [4] was 12%; in [5], 14%; in assay [6] it was 41%; in [7], 22%; in [8], 42%.
In the case of `COc1cc(-c2nc(N)n(CC(=O)c3ccc(Cl)cc3)n2)cc(OC)c1OC`, the inhibition of growth at 100 µM in [5] came to 6%; in [6], 38%; in assay [7], 26%; in assay [8], 26%.
Turning to `COc1cc(-c2nc(N)n(Cc3cccc(C#N)c3)n2)cc(OC)c1OC`, the inhibition of growth at 100 µM turned out to be 43% in [4], 6% in assay [5], 28% in assay [6] and 30% in assay [7].
With `COc1cc(-c2nc(N)n(CC(=O)Nc3ccc(C)cc3)n2)cc(OC)c1OC`, the inhibition of growth at 100 µM stood at 5% in [5], 35% in [6] and 31% in [8].
For the compound `COc1cc(-c2nc(N)n(CC(=O)c3ccc(C)cc3)n2)cc(OC)c1OC`, the IC50 in assay [1] is 33 µM; in assay [2] it was 54 µM; in [9], over 100 µM; in assay [3], 53 µM. For the same compound, the inhibition of growth at 100 µM in assay [4] turned out to be 53%; in assay [5] it was 17%; in [6], 70%; in assay [8] it was 35%. The compound also came in with an inhibition in [10] of 42%.
On to `CCc1ccc(NC(=O)Cn2nc(-c3cc(OC)c(OC)c(OC)c3)nc2N)cc1`, for which the inhibition of growth at 100 µM was determined as 31% in assay [4], 12% in [6], 27% in assay [7] and 40% in assay [8].
For `COc1cc(-c2nc(N)n(CC(=O)c3cccc(Br)c3)n2)cc(OC)c1OC`, the IC50 is over 100 µM in [1], 58.2 µM in assay [2], 79.6 µM in assay [9] and 68.4 µM in [3]. Moreover, the inhibition of growth at 100 µM is 59% in [4], 51% in assay [5], 66% in [6] and 35% in assay [7].
`COc1cc(-c2nc(N)n(CC(=O)c3ccc(F)cc3)n2)cc(OC)c1OC`: the inhibition of growth at 100 µM in assay [4] turned out to be 27%; in [6], 9%; in assay [7], 13%; in assay [8] it was 18%.

Broadly, the IC50 is the point on the concentration scale where inhibition reaches its midpoint. A word on the inhibition: it is the share of the control response that was lost under treatment. High values mean a response far below the control, low ones a response near the control.
